Experiments:
[1] = target: T1, Serine/threonine-protein kinase ATR (Homo sapiens, UniProt Q13535); assay: Inhibition of full length recombinant ATR after 24 hrs by radiometric phosphate incorporation assay
Summary of the method: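 Radiometric [γ-33P]ATP incorporation into target peptide. Full-length ATR and ATM were made in-house; DNA-PK was purchased. Kinase, buffer and peptide were premixed, then compound was added in DMSO (7% final DMSO). Reactions started with ATP at 25 °C and were stopped with phosphoric acid (100 mM final) plus ATP (0.66 μM final). Peptide was captured on phosphocellulose, washed, and scintillation-counted.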

[2] = target: Serine-protein kinase ATM (Homo sapiens, UniProt Q13315); assay: Inhibition of full length recombinant ATM after 24 hrs by radiometric phosphate incorporation assay
[3] = target: DNA-dependent protein kinase catalytic subunit (Homo sapiens, UniProt P78527); assay: Inhibition of DNAPK after 2 hrs by radiometric phosphate incorporation assay
Cytochrome P450 3A4 = Cytochrome P450 3A4 (Homo sapiens, UniProt P08684); assay: Inhibition of CYP3A4; type: ADME
Chain of Cytochrome P450 3A4 (P08684 whole entry): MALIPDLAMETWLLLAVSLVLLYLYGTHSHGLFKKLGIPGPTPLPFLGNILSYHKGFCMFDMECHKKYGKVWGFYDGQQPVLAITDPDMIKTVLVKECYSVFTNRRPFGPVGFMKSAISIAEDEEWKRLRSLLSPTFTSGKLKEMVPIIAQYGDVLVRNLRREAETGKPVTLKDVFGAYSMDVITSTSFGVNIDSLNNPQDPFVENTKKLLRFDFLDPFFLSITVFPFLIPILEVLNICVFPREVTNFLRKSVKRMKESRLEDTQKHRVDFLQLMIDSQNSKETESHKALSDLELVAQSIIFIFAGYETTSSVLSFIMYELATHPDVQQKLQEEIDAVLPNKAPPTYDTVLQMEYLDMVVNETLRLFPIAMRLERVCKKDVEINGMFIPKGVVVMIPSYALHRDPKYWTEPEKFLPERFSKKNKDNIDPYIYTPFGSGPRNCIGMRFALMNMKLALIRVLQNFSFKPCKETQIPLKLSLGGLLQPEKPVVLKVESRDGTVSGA

[4] = target: T1, Serine/threonine-protein kinase ATR; assay: Inhibition of ATR in human HT-29 cells assessed as hydroxyurea-induced phosphorylation of H2AX by immunofluorescence microscopy; type: cell-based
[5] = Permeability from apical to basolateral side of human Caco2 cells; type: ADME, cell-based; settings: Caco-2, read-out: permeability
[6] = Permeability from basolateral to apical side of human Caco2 cells; type: ADME, cell-based; settings: Caco-2, read-out: permeability
HCT-116 [7] = assay: Cytotoxicity against human HCT116 cells after 96 hrs by MTS assay; type: functional, cell-based; settings: HCT-116, 96 h
Summary of the method: (§1)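 Exponentially growing cells were plated and left to adhere overnight. Compounds were added at the indicated concentrations for 96 h. MTS reagent was then added, and absorbance at 490 nm was read 1 h later as a measure of cell density.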

HFL1 [8] = assay: Cytotoxicity against human HFL1 cells at up to 20 uM after 96 hrs by MTS assay; type: cell-based; settings: hfl1, 96 h; summary of the method: as §1
HCT-116 [9] = assay: Potentiation of cisplatin-induced cytotoxicity against human HCT116 cells at 0.62 uM after 96 hrs by MTS assay; type: functional
Summary of the method: (§2)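 Exponentially growing cells (ATCC lines, kept per supplier) plated and left to adhere overnight, then given inhibitor at 0.62 μM combined with cisplatin at the indicated concentrations for 96 h. Cell density read by MTS reagent, absorbance at 490 nm 1 h after addition. Fold change in cisplatin potency taken as potentiation. Synergy judged by MacSynergy analysis.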

HFL1 [10] = assay: Potentiation of cisplatin-induced cytotoxicity against human HFL1 cells at 0.62 uM after 96 hrs by MTS assay; type: cell-based; settings: hfl1, 96 h; summary of the method: as §2
[11] = target: T1, Serine/threonine-protein kinase ATR; assay: Competitive inhibition of full length recombinant ATR Morrison equation analysis
Summary of the method: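 Mean IC50s were plotted against ATP concentration and fit to the tight-binding competitive-inhibition equation IC50 = Ki(1 + [ATP]/Km) + [E]/2 to obtain Ki.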

[12] = target: Serine/threonine-protein kinase mTOR (Homo sapiens, UniProt P42345); assay: Inhibition of mTOR by radiometric phosphate incorporation assay

T1 sequence (Q13535 whole entry): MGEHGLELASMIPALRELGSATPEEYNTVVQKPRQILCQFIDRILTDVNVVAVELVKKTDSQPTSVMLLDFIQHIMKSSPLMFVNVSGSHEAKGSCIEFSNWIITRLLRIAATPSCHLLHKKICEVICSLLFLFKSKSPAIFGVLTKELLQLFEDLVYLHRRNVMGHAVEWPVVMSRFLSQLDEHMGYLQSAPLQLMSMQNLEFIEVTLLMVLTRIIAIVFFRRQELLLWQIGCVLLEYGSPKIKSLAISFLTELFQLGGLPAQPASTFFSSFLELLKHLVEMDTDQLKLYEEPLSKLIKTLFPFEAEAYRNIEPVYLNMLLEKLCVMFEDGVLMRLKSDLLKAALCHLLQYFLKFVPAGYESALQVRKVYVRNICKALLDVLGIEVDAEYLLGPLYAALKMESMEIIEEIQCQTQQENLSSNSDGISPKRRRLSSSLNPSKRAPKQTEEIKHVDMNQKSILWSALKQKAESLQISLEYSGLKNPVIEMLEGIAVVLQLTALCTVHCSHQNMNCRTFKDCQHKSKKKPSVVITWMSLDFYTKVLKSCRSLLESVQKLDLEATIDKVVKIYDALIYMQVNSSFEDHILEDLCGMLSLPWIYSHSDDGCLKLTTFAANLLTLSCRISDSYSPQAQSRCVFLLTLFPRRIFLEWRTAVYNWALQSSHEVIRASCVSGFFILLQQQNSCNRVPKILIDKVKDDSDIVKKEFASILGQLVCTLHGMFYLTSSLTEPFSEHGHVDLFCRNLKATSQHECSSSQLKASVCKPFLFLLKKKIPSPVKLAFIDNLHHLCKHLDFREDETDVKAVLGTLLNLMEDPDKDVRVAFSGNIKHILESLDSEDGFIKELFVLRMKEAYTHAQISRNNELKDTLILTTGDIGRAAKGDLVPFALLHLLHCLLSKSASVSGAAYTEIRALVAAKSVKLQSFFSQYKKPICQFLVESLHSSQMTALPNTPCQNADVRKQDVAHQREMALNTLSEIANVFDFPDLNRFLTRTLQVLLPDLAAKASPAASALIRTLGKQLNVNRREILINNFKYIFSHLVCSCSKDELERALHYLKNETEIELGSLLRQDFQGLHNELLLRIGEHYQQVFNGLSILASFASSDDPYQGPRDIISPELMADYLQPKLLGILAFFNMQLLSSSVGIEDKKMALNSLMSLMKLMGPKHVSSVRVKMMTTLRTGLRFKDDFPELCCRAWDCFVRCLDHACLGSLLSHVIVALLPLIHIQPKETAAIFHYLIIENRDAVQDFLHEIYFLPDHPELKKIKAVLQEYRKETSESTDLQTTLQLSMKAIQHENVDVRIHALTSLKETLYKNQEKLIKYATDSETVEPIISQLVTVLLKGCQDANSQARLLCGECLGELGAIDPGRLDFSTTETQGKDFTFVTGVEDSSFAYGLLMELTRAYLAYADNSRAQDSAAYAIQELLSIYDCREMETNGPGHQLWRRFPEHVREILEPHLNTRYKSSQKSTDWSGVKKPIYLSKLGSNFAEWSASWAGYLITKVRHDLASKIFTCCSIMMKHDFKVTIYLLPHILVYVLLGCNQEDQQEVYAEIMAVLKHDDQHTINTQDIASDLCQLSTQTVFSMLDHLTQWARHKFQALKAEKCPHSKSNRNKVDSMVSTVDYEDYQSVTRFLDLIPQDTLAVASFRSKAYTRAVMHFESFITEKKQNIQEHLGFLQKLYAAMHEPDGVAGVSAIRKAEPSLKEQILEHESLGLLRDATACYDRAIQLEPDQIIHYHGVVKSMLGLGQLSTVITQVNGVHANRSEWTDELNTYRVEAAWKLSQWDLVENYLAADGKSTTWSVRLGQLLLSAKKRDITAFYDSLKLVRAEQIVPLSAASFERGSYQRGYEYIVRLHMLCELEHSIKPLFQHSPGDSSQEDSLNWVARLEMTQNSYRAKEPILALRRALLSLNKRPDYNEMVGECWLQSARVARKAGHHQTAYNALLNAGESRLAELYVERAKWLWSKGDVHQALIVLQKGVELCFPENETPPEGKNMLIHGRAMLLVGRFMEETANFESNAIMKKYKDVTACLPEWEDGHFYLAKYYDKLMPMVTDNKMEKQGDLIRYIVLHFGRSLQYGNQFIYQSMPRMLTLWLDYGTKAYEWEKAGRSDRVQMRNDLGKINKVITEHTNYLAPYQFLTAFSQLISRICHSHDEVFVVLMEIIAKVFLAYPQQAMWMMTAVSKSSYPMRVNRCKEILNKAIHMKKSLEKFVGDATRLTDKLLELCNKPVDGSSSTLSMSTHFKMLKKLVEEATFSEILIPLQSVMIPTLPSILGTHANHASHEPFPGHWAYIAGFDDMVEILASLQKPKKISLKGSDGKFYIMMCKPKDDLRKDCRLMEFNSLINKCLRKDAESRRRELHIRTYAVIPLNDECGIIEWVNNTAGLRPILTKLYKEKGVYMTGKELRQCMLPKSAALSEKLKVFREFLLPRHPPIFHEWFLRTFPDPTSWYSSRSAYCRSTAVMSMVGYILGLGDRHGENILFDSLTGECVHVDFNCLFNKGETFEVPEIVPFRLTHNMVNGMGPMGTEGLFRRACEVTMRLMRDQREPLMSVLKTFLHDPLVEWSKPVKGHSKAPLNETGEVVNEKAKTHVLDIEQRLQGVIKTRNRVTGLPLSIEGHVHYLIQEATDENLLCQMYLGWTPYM

Row | IC50 [1] [µM] | IC50 [2] [µM] | IC50 [3] [µM] | Compound | other results
1 | > 100 | > 100 |  | O=c1cc(N2CCOCC2)oc2c1ccc1ccccc12 | 
2 | 0.18 | > 8 | > 8 | Nc1ncc(-c2cccnc2)nc1C(=O)Nc1ccccc1 | IC50 (Cytochrome P450 3A4): 2 µM
3 | 0.62 | > 8 | > 8 | Nc1ncc(-c2ccccc2)nc1C(=O)Nc1ccccc1 | IC50 [4]: > 2.5 µM; IC50 (Cytochrome P450 3A4): > 100 µM
4 | 7.1 | > 8 | > 8 | Nc1nccnc1C(=O)Nc1ccccc1 | 
5 | 5.2 | > 8 | > 8 | Nc1ncc(Br)nc1C(=O)Nc1ccccc1 | 
6 | 3 | > 8 | > 8 | Nc1ncc(C2CCCCC2)nc1C(=O)Nc1ccccc1 | 
7 | 2.1 | > 8 | > 8 | Nc1ncc(C2=CCCCC2)nc1C(=O)Nc1ccccc1 | 
8 | 0.64 | > 8 | 5 | Nc1ncc(-c2ccncc2)nc1C(=O)Nc1ccccc1 | 
9 | 0.024 | 0.32 | 0.72 | N#Cc1ccccc1-c1cnc(N)c(C(=O)Nc2ccccc2)n1 | 
10 | 0.13 | 3 | 2 | C[S+]([O-])c1ccccc1-c1cnc(N)c(C(=O)Nc2ccccc2)n1 (stereo not given) | 
11 | 1.3 | > 8 | > 8 | CS(=O)(=O)c1ccccc1-c1cnc(N)c(C(=O)Nc2ccccc2)n1 | 
12 | 2.4 | > 8 | > 8 | Nc1ncc(-c2ccccc2O)nc1C(=O)Nc1ccccc1 | 
13 | 0.74 | > 8 | > 8 | COc1ccccc1-c1cnc(N)c(C(=O)Nc2ccccc2)n1 | 
14 | 0.7 | > 8 | 3.8 | Nc1ncc(-c2ccccc2Cl)nc1C(=O)Nc1ccccc1 | 
15 | 1.4 | > 8 | 1.4 | Cc1ccccc1-c1cnc(N)c(C(=O)Nc2ccccc2)n1 | 
16 | 0.4 | > 8 | 2.2 | N#Cc1cccc(-c2cnc(N)c(C(=O)Nc3ccccc3)n2)c1 | 
17 | 0.34 | 6.6 | 0.74 | CS(=O)(=O)c1cccc(-c2cnc(N)c(C(=O)Nc3ccccc3)n2)c1 | 
18 | 0.54 | > 8 | 2.2 | Nc1ncc(-c2cccc(O)c2)nc1C(=O)Nc1ccccc1 | 
19 | 2.2 | > 8 | 4.2 | COc1cccc(-c2cnc(N)c(C(=O)Nc3ccccc3)n2)c1 | 
20 | 1.6 | > 8 | > 8 | Nc1ncc(-c2cccc(Cl)c2)nc1C(=O)Nc1ccccc1 | 
21 | 0.56 | > 8 | > 8 | Cc1cccc(-c2cnc(N)c(C(=O)Nc3ccccc3)n2)c1 | 
22 | 0.18 | > 8 | > 8 | N#Cc1ccc(-c2cnc(N)c(C(=O)Nc3ccccc3)n2)cc1 | 
23 | 0.32 | 5.8 | 1.8 | Nc1ncc(-c2ccc(O)cc2)nc1C(=O)Nc1ccccc1 | 
24 | 1.5 | > 8 | 6.6 | COc1ccc(-c2cnc(N)c(C(=O)Nc3ccccc3)n2)cc1 | 
25 | 2.4 | > 8 | > 8 | Nc1ncc(-c2ccc(Cl)cc2)nc1C(=O)Nc1ccccc1 | 

Row | IC50 [1] [µM] | IC50 [2] [µM] | IC50 [3] [µM] | Compound | other results
26 | 1.7 | > 8 | > 8 | Cc1ccc(-c2cnc(N)c(C(=O)Nc3ccccc3)n2)cc1 | 
27 | 0.11 | 2.9 | 1.2 | NC(=O)c1ccc(-c2cnc(N)c(C(=O)Nc3ccccc3)n2)cc1 | 
28 | 0.18 | 2.6 | 7 | CNC(=O)c1ccc(-c2cnc(N)c(C(=O)Nc3ccccc3)n2)cc1 | 
29 | 0.1 | > 8 | > 8 | Nc1ncc(-c2ccc(C(=O)N3CCC3)cc2)nc1C(=O)Nc1ccccc1 | IC50 [4]: 1 µM
30 | 0.054 | > 8 | > 8 | CN(C)C(=O)c1ccc(-c2cnc(N)c(C(=O)Nc3ccccc3)n2)cc1 | IC50 [4]: 2 µM
31 | 0.054 | > 8 | 2.8 | Nc1ncc(-c2ccc(C(=O)N3CCCC3)cc2)nc1C(=O)Nc1ccccc1 | IC50 [4]: 1.4 µM
32 | 0.026 | > 8 | > 8 | Nc1ncc(-c2ccc(C(=O)N3CCCCC3)cc2)nc1C(=O)Nc1ccccc1 | IC50 [4]: 6.5 µM
33 | 0.048 | > 8 | > 8 | CN(C)C(=O)c1ccc(-c2cnc(N)c(C(=O)Nc3ccccc3)n2)cc1Cl | IC50 [4]: 12 µM
34 | 0.056 | > 8 | 6.8 | C[S+]([O-])c1ccc(-c2cnc(N)c(C(=O)Nc3ccccc3)n2)cc1 (stereo not given) | IC50 [4]: 5.4 µM
35 | 0.012 | > 8 | 5.8 | CCS(=O)(=O)c1ccc(-c2cnc(N)c(C(=O)Nc3ccccc3)n2)cc1 | IC50 [4]: 1.5 µM
36 | 0.008 | > 8 | 5.6 | CC(C)S(=O)(=O)c1ccc(-c2cnc(N)c(C(=O)Nc3ccccc3)n2)cc1 | IC50 [4]: 1 µM
37 | 0.014 | 5.4 | > 8 | CCCS(=O)(=O)c1ccc(-c2cnc(N)c(C(=O)Nc3ccccc3)n2)cc1 | IC50 [4]: 2 µM
38 | 0.01 | 6.6 | > 8 | CCC(C)S(=O)(=O)c1ccc(-c2cnc(N)c(C(=O)Nc3ccccc3)n2)cc1 (stereo not given) | IC50 [4]: 1.6 µM
39 | 0.006 | > 8 | > 8 | CC(C)(C)S(=O)(=O)c1ccc(-c2cnc(N)c(C(=O)Nc3ccccc3)n2)cc1 | IC50 [4]: 1 µM
40 | 0.012 | > 8 | > 8 | CC(CN(C)C)S(=O)(=O)c1ccc(-c2cnc(N)c(C(=O)Nc3ccccc3)n2)cc1 (stereo not given) | IC50 [4]: 0.42 µM; Papp A→B [5]: 17 ×10⁻⁶ cm/s; Papp B→A [6]: 23 ×10⁻⁶ cm/s; IC50 (HCT-116 [7]): 1.1 µM; Activity (HFL1 [8]): Non-toxic; fold change (FC) (HCT-116 [9]): 7; fold change (FC) (HFL1 [10]): 1.1; Ki [11]: 0.006 µM
41 | 0.008 | > 8 | 3.2 | CC(CCO)S(=O)(=O)c1ccc(-c2cnc(N)c(C(=O)Nc3ccccc3)n2)cc1 (stereo not given) | IC50 [4]: 0.38 µM
42 | 0.01 | 5 | 4.4 | Nc1ncc(-c2ccc(S(=O)(=O)[C@@H]3CCOC3)cc2)nc1C(=O)Nc1ccccc1 | IC50 [4]: 0.46 µM
43 | 3.56 | > 8 | > 8 | CS(=O)(=O)c1ccc(-c2cnc(N)c(C(=O)NC3CCCCC3)n2)cc1 | 
44 | 0.03 | 0.38 | 2.1 | CS(=O)(=O)c1ccc(-c2cnc(N)c(-c3nc4ccccc4[nH]3)n2)cc1 | 
45 | 0.036 | 0.84 | 1.4 | CS(=O)(=O)c1ccc(-c2cnc(N)c(-c3nc4ccccc4o3)n2)cc1 | 
46 | 0.022 | 0.72 | 2.9 | CS(=O)(=O)c1ccc(-c2cnc(N)c(-c3nc4ccccc4s3)n2)cc1 | 
47 | 0.023 | 0.12 | 2.4 | CS(=O)(=O)c1ccc(-c2cnc(N)c(-c3cc4ccccc4[nH]3)n2)cc1 | 
48 | > 100 |  |  | O=c1cc(-c2cccc3c2Sc2ccccc2S3)oc(N2CCOCC2)c1 [KU-55933] | IC50 [12]: 9.3 µM
49 | 7.2 | 1740 |  | COc1cc2c(c(OC)c1OC)-c1c(cc3c(c1OC)OCO3)CC(C)C(C)C2 (stereo not given) [SCHISANDRIN B] | 

Row | Compound | IC50 [1] [µM] | IC50 [2] [µM] | IC50 [3] [µM] | other results
50 | CS(=O)(=O)c1ccc(-c2cnc(N)c(C(=O)Nc3ccccc3)n2)cc1 | 0.026 | > 8 | 4.4 | 
51 | Cn1c(=O)c2c(ncn2C)n(C)c1=O [CAFFEINE] | 1100 | 200 | 10000 | IC50 [12]: 400 µM
